Several values for one entry are separate records, joined by “and”; a condition that tells them apart may be missing. Identical values can stand only once.
Tested on: Fibroblast
Test: Multiplex assay against human fibroblast
Format: toxicity, cell-based
Outline: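 Phenotypes for tubulin, mitochondrial mass and membrane permeability are expressed as per cents of healthy-nucleus cells. Cells were stained live at seeding with Hoechst33342, BioTracker Green Microtubule Cytoskeleton Dye, MitoTracker Red and Annexin V Alexa Fluor 680, then imaged after compound addition on a CQ1 microscope at 37°C and 5% CO2. Machine-learning gating in CellPathfinder separated Hoechst high-intensity objects from normal cells, divided normal cells by nuclear state (healthy, pyknosed, fragmented) and divided pyknosed cells into mitotic or apoptotic.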

[1] = 12 h, 1 µM, compound concentration 1 uM, replicate 1
[2] = 12 h, 1 µM, compound concentration 1 uM, replicate 2
[3] = 12 h, 10 µM, compound concentration 10 uM, replicate 1
[4] = 12 h, 10 µM, compound concentration 10 uM, replicate 2
[5] = 24 h, 1 µM, compound concentration 1 uM, replicate 1
[6] = 24 h, 1 µM, compound concentration 1 uM, replicate 2
[7] = 24 h, 10 µM, compound concentration 10 uM, replicate 1
[8] = 24 h, 10 µM, compound concentration 10 uM, replicate 2
[9] = 48 h, 1 µM, compound concentration 1 uM, replicate 1
[10] = 48 h, 1 µM, compound concentration 1 uM, replicate 2
[11] = 48 h, 10 µM, compound concentration 10 uM, replicate 1
[12] = 48 h, 10 µM, compound concentration 10 uM, replicate 2

Cc1cccc(CN2CCN(C(c3ccccc3)c3ccc(Cl)cc3)CC2)c1.Cl.Cl (stereo unspecified)
Population Apoptotic (%) [1]: 64%
Population Fragmented Nuclei (%) [1]: 22%
Population Healthy Nuclei (%) [1]: 48%
Population Hoechst High Intensity Objects (%) [1]: 22%
Population Membrane Permeable-Phenotype (%) [1]: 34%
Population Mitochondria Different-Phenotype (%) [1]: 8%
Population Mitotic Cells (%) [1]: 35%
Population Normal (%) [1]: 77%
Population Pyknosed Nuclei (%) [1]: 29%
Population Tubulin-Different-Phenotype (%) [1]: 44%
Total Cell Count [1]: 134
Population Apoptotic (%) [2]: 0%
Population Fragmented Nuclei (%) [2]: 16%
Population Healthy Nuclei (%) [2]: 79%
Population Hoechst High Intensity Objects (%) [2]: 8%
Population Membrane Permeable-Phenotype (%) [2]: 4%
Population Mitochondria Different-Phenotype (%) [2]: 26%
Population Mitotic Cells (%) [2]: 100%
Population Normal (%) [2]: 91%
Population Pyknosed Nuclei (%) [2]: 3%
Population Tubulin-Different-Phenotype (%) [2]: 23%
Total Cell Count [2]: 48
Population Apoptotic (%) [3]: 61%
Population Fragmented Nuclei (%) [3]: 26%
Population Healthy Nuclei (%) [3]: 38%
Population Hoechst High Intensity Objects (%) [3]: 11%
Population Membrane Permeable-Phenotype (%) [3]: 15%
Population Mitochondria Different-Phenotype (%) [3]: 45%
Population Mitotic Cells (%) [3]: 38%
Population Normal (%) [3]: 88%
Population Pyknosed Nuclei (%) [3]: 34%
Population Tubulin-Different-Phenotype (%) [3]: 90%
Total Cell Count [3]: 127
Population Apoptotic (%) [4]: 50%
Population Fragmented Nuclei (%) [4]: 14%
Population Healthy Nuclei (%) [4]: 72%
Population Hoechst High Intensity Objects (%) [4]: 6%
Population Membrane Permeable-Phenotype (%) [4]: 6%
Population Mitochondria Different-Phenotype (%) [4]: 61%
Population Mitotic Cells (%) [4]: 50%
Population Normal (%) [4]: 93%
Population Pyknosed Nuclei (%) [4]: 13%
Population Tubulin-Different-Phenotype (%) [4]: 47%
Total Cell Count [4]: 58
Population Apoptotic (%) [5]: 75%
Population Fragmented Nuclei (%) [5]: 21%
Population Healthy Nuclei (%) [5]: 56%
Population Hoechst High Intensity Objects (%) [5]: 26%
Population Membrane Permeable-Phenotype (%) [5]: 34%
Population Mitochondria Different-Phenotype (%) [5]: 5%
Population Mitotic Cells (%) [5]: 25%
Population Normal (%) [5]: 73%
Population Pyknosed Nuclei (%) [5]: 21%
Population Tubulin-Different-Phenotype (%) [5]: 40%
Total Cell Count [5]: 125
Population Apoptotic (%) [6]: 80%
Population Fragmented Nuclei (%) [6]: 18%
Population Healthy Nuclei (%) [6]: 73%
Population Hoechst High Intensity Objects (%) [6]: 10%
Population Membrane Permeable-Phenotype (%) [6]: 11%
Population Mitochondria Different-Phenotype (%) [6]: 13%
Population Mitotic Cells (%) [6]: 20%
Population Normal (%) [6]: 89%
Population Pyknosed Nuclei (%) [6]: 8%
Population Tubulin-Different-Phenotype (%) [6]: 22%
Total Cell Count [6]: 47
Population Apoptotic (%) [7]: 66%
Population Fragmented Nuclei (%) [7]: 29%
Population Healthy Nuclei (%) [7]: 44%
Population Hoechst High Intensity Objects (%) [7]: 14%
Population Membrane Permeable-Phenotype (%) [7]: 16%
Population Mitochondria Different-Phenotype (%) [7]: 40%
Population Mitotic Cells (%) [7]: 33%
Population Normal (%) [7]: 85%
Population Pyknosed Nuclei (%) [7]: 26%
Population Tubulin-Different-Phenotype (%) [7]: 86%
Total Cell Count [7]: 132
Population Apoptotic (%) [8]: 11%
Population Fragmented Nuclei (%) [8]: 10%
Population Healthy Nuclei (%) [8]: 77%
Population Hoechst High Intensity Objects (%) [8]: 5%
Population Membrane Permeable-Phenotype (%) [8]: 5%
Population Mitochondria Different-Phenotype (%) [8]: 63%
Population Mitotic Cells (%) [8]: 88%
Population Normal (%) [8]: 94%
Population Pyknosed Nuclei (%) [8]: 12%
Population Tubulin-Different-Phenotype (%) [8]: 45%
Total Cell Count [8]: 67
Population Apoptotic (%) [9]: 66%
Population Fragmented Nuclei (%) [9]: 30%
Population Healthy Nuclei (%) [9]: 58%
Population Hoechst High Intensity Objects (%) [9]: 18%
Population Membrane Permeable-Phenotype (%) [9]: 20%
Population Mitochondria Different-Phenotype (%) [9]: 3%
Population Mitotic Cells (%) [9]: 33%
Population Normal (%) [9]: 81%
Population Pyknosed Nuclei (%) [9]: 10%
Population Tubulin-Different-Phenotype (%) [9]: 30%
Total Cell Count [9]: 136
Population Apoptotic (%) [10]: 87%
Population Fragmented Nuclei (%) [10]: 24%
Population Healthy Nuclei (%) [10]: 68%
Population Hoechst High Intensity Objects (%) [10]: 9%
Population Membrane Permeable-Phenotype (%) [10]: 6%
Population Mitochondria Different-Phenotype (%) [10]: 7%
Population Mitotic Cells (%) [10]: 12%
Population Normal (%) [10]: 90%
Population Pyknosed Nuclei (%) [10]: 7%
Population Tubulin-Different-Phenotype (%) [10]: 44%
Total Cell Count [10]: 124
Population Apoptotic (%) [11]: 57%
Population Fragmented Nuclei (%) [11]: 39%
Population Healthy Nuclei (%) [11]: 54%
Population Hoechst High Intensity Objects (%) [11]: 12%
Population Membrane Permeable-Phenotype (%) [11]: 16%
Population Mitochondria Different-Phenotype (%) [11]: 25%
Population Mitotic Cells (%) [11]: 42%
Population Normal (%) [11]: 87%
Population Pyknosed Nuclei (%) [11]: 6%
Population Tubulin-Different-Phenotype (%) [11]: 79%
Total Cell Count [11]: 124
Population Apoptotic (%) [12]: 50%
Population Fragmented Nuclei (%) [12]: 42%
Population Healthy Nuclei (%) [12]: 52%
Population Membrane Permeable-Phenotype (%) [12]: 9%
Population Mitochondria Different-Phenotype (%) [12]: 34%
Population Mitotic Cells (%) [12]: 50%
Population Pyknosed Nuclei (%) [12]: 5%
Population Tubulin-Different-Phenotype (%) [12]: 88%
Total Cell Count [12]: 133

CN(c1ccccc1CNc1nc(Nc2ccc3c(c2)CC(=O)N3)ncc1C(F)(F)F)S(C)(=O)=O
Population Apoptotic (%) [3]: 77% and 66%
Population Fragmented Nuclei (%) [3]: 25% and 30%
Population Healthy Nuclei (%) [3]: 60% and 55%
Population Hoechst High Intensity Objects (%) [3]: 16% and 14%
Population Mitotic Cells (%) [3]: 22% and 33%
Population Normal (%) [3]: 83% and 85%
Population Pyknosed Nuclei (%) [3]: 13% and 14%
Total Cell Count [3]: 189 and 148
Population Fragmented Nuclei (%) [4]: 56% and 49%
Population Healthy Nuclei (%) [4]: 38% and 25%
Population Hoechst High Intensity Objects (%) [4]: 39% and 31%
Population Mitochondria Different-Phenotype (%) [4]: 5% and 14%
Population Mitotic Cells (%) [4]: 100% and 64%
Population Normal (%) [4]: 60% and 68%
Total Cell Count [4]: 83 and 80
Population Apoptotic (%) [7]: 70% and 91%
Population Fragmented Nuclei (%) [7]: 26% and 36%
Population Healthy Nuclei (%) [7]: 55% and 54%
Population Hoechst High Intensity Objects (%) [7]: 14% and 18%
Population Membrane Permeable-Phenotype (%) [7]: 11%
Population Normal (%) [7]: 85% and 81%
Population Pyknosed Nuclei (%) [7]: 18% and 9%
Total Cell Count [7]: 176 and 163
Population Fragmented Nuclei (%) [8]: 43% and 49%
Population Healthy Nuclei (%) [8]: 47% and 28%
Population Hoechst High Intensity Objects (%) [8]: 36% and 30%
Population Membrane Permeable-Phenotype (%) [8]: 18% and 20%
Population Mitochondria Different-Phenotype (%) [8]: 13% and 26%
Population Normal (%) [8]: 63% and 69%
Population Pyknosed Nuclei (%) [8]: 8% and 22%
Total Cell Count [8]: 73 and 76

— ChEMBL document CHEMBL4689842, “EUbOPEN Chemogenomics Library wave 1” (2021)
